# Measured values as given in ChEMBL document CHEMBL4689842, “EUbOPEN Chemogenomics Library wave 1” (2021).
# Where “and” joins values, the source holds several entries; their conditions need not be identical. Identical values can stand only once.
# Tested on: U2OS
# Test: Multiplex assay against U2OS
# Assay type: toxicity, cell-based
# Conditions: human
# Outline: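 Live cells were stained at seeding with Hoechst33342, BioTracker Green Microtubule Cytoskeleton Dye, MitoTracker Red and Annexin V Alexa Fluor 680. Following compound addition, they were imaged on a CQ1 microscope at 37°C and 5% CO2 and gated by CellPathfinder machine learning into Hoechst high-intensity objects or normal cells, with normal cells split into healthy, pyknosed or fragmented nuclei and pyknosed cells into mitotic or apoptotic. Tubulin, mitochondrial-mass and membrane-permeability phenotypes are per cents of healthy-nucleus cells.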
# [1] = 12 h, 1 µM, compound concentration 1 uM, replicate 1
# [2] = 12 h, 1 µM, compound concentration 1 uM, replicate 2
# [3] = 12 h, 10 µM, compound concentration 10 uM, replicate 1
# [4] = 12 h, 10 µM, compound concentration 10 uM, replicate 2
# [5] = 24 h, 1 µM, compound concentration 1 uM, replicate 1
# [6] = 24 h, 1 µM, compound concentration 1 uM, replicate 2
# [7] = 24 h, 10 µM, compound concentration 10 uM, replicate 1
# [8] = 24 h, 10 µM, compound concentration 10 uM, replicate 2
# [9] = 48 h, 10 µM, compound concentration 10 uM, replicate 1
# [10] = 48 h, 10 µM, compound concentration 10 uM, replicate 2
structure (smiles),measurement,setting,value
Cc1c(Nc2ccc(S(=O)(=O)N3CCN(C)CC3)cc2F)nc2ccc(-c3cnn(C4CC4)c3)cn2c1=O,Population Apoptotic (%),[1],12%
same,Population Fragmented Nuclei (%),[1],4%
same,Population Healthy Nuclei (%),[1],91%
same,Population Hoechst High Intensity Objects (%),[1],2%
same,Population Membrane Permeable-Phenotype (%),[1],5%
same,Population Mitochondria Different-Phenotype (%),[1],15%
same,Population Mitotic Cells (%),[1],87%
same,Population Normal (%),[1],97%
same,Population Pyknosed Nuclei (%),[1],4%
same,Population Tubulin-Different-Phenotype (%),[1],18%
same,Total Cell Count,[1],160
same,Population Apoptotic (%),[2],0%
same,Population Fragmented Nuclei (%),[2],5%
same,Population Healthy Nuclei (%),[2],93%
same,Population Hoechst High Intensity Objects (%),[2],8%
same,Population Membrane Permeable-Phenotype (%),[2],10%
same,Population Mitochondria Different-Phenotype (%),[2],17%
same,Population Mitotic Cells (%),[2],100%
same,Population Normal (%),[2],91%
same,Population Pyknosed Nuclei (%),[2],1%
same,Population Tubulin-Different-Phenotype (%),[2],15%
same,Total Cell Count,[2],119
same,Population Apoptotic (%),[3],29% and 44%
same,Population Fragmented Nuclei (%),[3],21% and 30%
same,Population Healthy Nuclei (%),[3],73% and 60%
same,Population Hoechst High Intensity Objects (%),[3],34% and 46%
same,Population Mitotic Cells (%),[3],70% and 55%
same,Population Normal (%),[3],65% and 53%
same,Population Pyknosed Nuclei (%),[3],5% and 8%
same,Population Tubulin-Different-Phenotype (%),[3],12% and 27%
same,Total Cell Count,[3],201 and 120
same,Population Fragmented Nuclei (%),[4],56%
same,Population Healthy Nuclei (%),[4],42% and 39%
same,Population Hoechst High Intensity Objects (%),[4],41% and 58%
same,Population Membrane Permeable-Phenotype (%),[4],17% and 8%
same,Population Mitochondria Different-Phenotype (%),[4],11% and 23%
same,Population Mitotic Cells (%),[4],80% and 35%
same,Population Normal (%),[4],58% and 41%
same,Population Pyknosed Nuclei (%),[4],1% and 3%
same,Population Tubulin-Different-Phenotype (%),[4],11% and 8%
same,Population Apoptotic (%),[5],0%
same,Population Fragmented Nuclei (%),[5],1%
same,Population Healthy Nuclei (%),[5],95%
same,Population Hoechst High Intensity Objects (%),[5],1%
same,Population Membrane Permeable-Phenotype (%),[5],7%
same,Population Mitochondria Different-Phenotype (%),[5],7%
same,Population Mitotic Cells (%),[5],100%
same,Population Normal (%),[5],98%
same,Population Pyknosed Nuclei (%),[5],2%
same,Population Tubulin-Different-Phenotype (%),[5],17%
same,Total Cell Count,[5],173
same,Population Apoptotic (%),[6],11%
same,Population Fragmented Nuclei (%),[6],4%
same,Population Healthy Nuclei (%),[6],89%
same,Population Hoechst High Intensity Objects (%),[6],3%
same,Population Membrane Permeable-Phenotype (%),[6],8%
same,Population Mitochondria Different-Phenotype (%),[6],29%
same,Population Mitotic Cells (%),[6],88%
same,Population Normal (%),[6],96%
same,Population Pyknosed Nuclei (%),[6],6%
same,Population Tubulin-Different-Phenotype (%),[6],20%
same,Total Cell Count,[6],122
same,Population Apoptotic (%),[7],29% and 32%
same,Population Fragmented Nuclei (%),[7],15% and 33%
same,Population Healthy Nuclei (%),[7],77% and 56%
same,Population Hoechst High Intensity Objects (%),[7],27% and 49%
same,Population Membrane Permeable-Phenotype (%),[7],14% and 7%
same,Population Mitochondria Different-Phenotype (%),[7],8% and 22%
same,Population Mitotic Cells (%),[7],70% and 67%
same,Population Normal (%),[7],72% and 50%
same,Population Pyknosed Nuclei (%),[7],6% and 10%
same,Population Tubulin-Different-Phenotype (%),[7],7% and 16%
same,Total Cell Count,[7],284 and 128
same,Population Apoptotic (%),[8],22% and 60%
same,Population Fragmented Nuclei (%),[8],56% and 58%
same,Population Healthy Nuclei (%),[8],41% and 37%
same,Population Hoechst High Intensity Objects (%),[8],40% and 58%
same,Population Membrane Permeable-Phenotype (%),[8],16% and 13%
same,Population Mitochondria Different-Phenotype (%),[8],9% and 23%
same,Population Mitotic Cells (%),[8],77% and 40%
same,Population Normal (%),[8],59% and 41%
same,Population Pyknosed Nuclei (%),[8],2% and 3%
same,Population Tubulin-Different-Phenotype (%),[8],8% and 13%
same,Population Apoptotic (%),[9],43%
same,Population Fragmented Nuclei (%),[9],23%
same,Population Healthy Nuclei (%),[9],67%
same,Population Hoechst High Intensity Objects (%),[9],39%
same,Population Membrane Permeable-Phenotype (%),[9],4%
same,Population Mitochondria Different-Phenotype (%),[9],8%
same,Population Mitotic Cells (%),[9],56%
same,Population Normal (%),[9],60%
same,Population Pyknosed Nuclei (%),[9],8%
same,Population Tubulin-Different-Phenotype (%),[9],18%
same,Total Cell Count,[9],130
same,Population Apoptotic (%),[10],71%
same,Population Fragmented Nuclei (%),[10],57%
same,Population Healthy Nuclei (%),[10],38%
same,Population Hoechst High Intensity Objects (%),[10],53%
same,Population Membrane Permeable-Phenotype (%),[10],11%
same,Population Mitochondria Different-Phenotype (%),[10],17%
same,Population Mitotic Cells (%),[10],28%
same,Population Normal (%),[10],46%
same,Population Pyknosed Nuclei (%),[10],3%
same,Population Tubulin-Different-Phenotype (%),[10],8%
same,Total Cell Count,[10],45
